Source: PubChem BioAssay
FN deposition inh – inhibitors of fibronectin matrix deposition, primary screen, AH1F cells, Alexa488-fibronectin fluorescence, plate reader | AH1F fibroblasts, overnight | inhibition, % at 12.6 µM | 0.086% of 350,000 active;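 active means mean inhibition across replicates of 30% or more, regardless of how many single replicates reach that level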;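 further: positive control wells lacked labelled fibronectin entirely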
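Material: AH1F fibroblast monolayer depositing Alexa488-labelled fibronectin into matrix | Input: 10000 AH1F cells/well | Medium: DMEM plus 2% serum, read in PBS | Reagent: Alexa488-fibronectin, 24 nM final in well | Compound dosing: One dose per compound, pinned | Schedule: 1 h adhesion, overnight exposure | Measured by: Fluorescence at 485 nm excitation, 525 nm emission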
ERAP1 HTS inh – human ERAP1 aminopeptidase inhibitors, primary screen, biochemical, single point, plate reader. Endoplasmic reticulum aminopeptidase 1 (Homo sapiens), Q9NZ08. recombinant ERAP1, Leu-AMC fluorescence, 60 min. inhibition, % at 10.7 µM. 0.15% of 340,000 active;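 active means mean replicate inhibition of at least 30%, or all replicates individually reaching that 30% level; inactive means mean below 30% and not every replicate reaching it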;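 further: 0% = neutral control wells and 100% = L-leucinethiol positive control wells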
FGF22 binding – binders of human FGF22 protein, primary screen, FGF22 synaptogenesis inhibitor project, biophysical, thermal shift, single point; recombinant FGF22 thermal shift, SYPRO orange fluorescence; percent of sucrose octasulfate shift, DMSO zero; Fibroblast growth factor 22 (Homo sapiens), Q9HCT0; activity (Tm shift, normalised), % at 9.99 µM; 1.5% of 340,000 active;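 active means mean Tm shift, scaled 0 neutral to 100 positive control, at about 1.3% or above, every replicate too, limit read from the data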
PGC1a acetyl inh – inhibitors of PGC1a acetylation signal, primary screen, cell-based, U2OS, AlphaScreen, inhibitor mode. inhibition, % at 15.6 µM. 0.17% of 350,000 active. AlphaScreen anti-acetyl-lysine; with virally co-expressed GCN5 acetyltransferase. AID 651687, 2012;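 active means every replicate shows inhibition of at least 40%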;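 further: 0% = neutral control wells and 100% = positive control wells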
SIRT5 block – SIRT5 desuccinylase inhibitors, primary screen, biochemical, fluorescence imaging, single point, set 5. NAD-dependent protein deacylase sirtuin-5, mitochondrial (Homo sapiens), Q9NXA8. Purified SirT5, succinyl-peptide AMC, trypsin-coupled fluorescence. inhibition, % at 15 µM. 1.1% of 330,000 active. AID 652115, 2013; in the data active means inhibition above about 15%
Target sequence (Q9NXA8 whole entry, looked up): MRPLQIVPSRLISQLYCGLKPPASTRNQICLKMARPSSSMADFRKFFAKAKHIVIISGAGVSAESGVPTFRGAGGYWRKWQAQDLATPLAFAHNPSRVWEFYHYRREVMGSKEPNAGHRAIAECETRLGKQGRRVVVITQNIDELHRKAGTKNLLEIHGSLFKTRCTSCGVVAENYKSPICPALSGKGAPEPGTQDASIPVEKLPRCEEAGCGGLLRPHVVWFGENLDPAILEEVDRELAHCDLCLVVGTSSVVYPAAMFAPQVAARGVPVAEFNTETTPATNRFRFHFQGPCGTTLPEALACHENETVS
* hit, by the source's call; x = no result shown; ! = not active in a repeat. Most compounds without a hit are left out; they make up all but 2.2% or so of the library.

SMILES	FN deposition inh	ERAP1 HTS inh	FGF22 binding	PGC1a acetyl inh	SIRT5 block
COc1ccccc1CC(=O)N1CCCC1	-5	x	x	-9	x
O=C(NCCCn1ccnc1)c1ccc(NS(=O)(=O)c2ccc(Cl)c(Cl)c2)cc1	6	0	0	x	20*
CN(C)c1nc(C(=O)O)nc(N2CCOCC2)n1	0	0	0	-6	1
CN(Cc1ccccc1)C(=O)c1ncn(C)c1C(=O)N(C)Cc1ccccc1	-3	31*	0	-6	-3
C[C@H]1CN(C)C(=O)Cc2ccccc2O[C@H]1CN(C)C	-11	x	x	x	x
O=C1CCCCCN1C(=O)c1ccccc1	1	-3	43*	4	x
Oc1cccc2ccc(/C=C/c3c(F)cccc3Cl)nc12	-6	2	43*	8	0
Cc1c(C(C)C)c(=O)n(-c2ccc(S(=O)(=O)NCc3ccccc3)cc2)n1C	x	5	43*	11	3
COCCCNc1nc2cc(OC)c(OC)cc2c2nc(-c3ccccc3)nn12	-1	-1	0	x	21*
O=C(Nc1nccs1)c1cc2cc(Cl)ccc2oc1=O	6	1	0	8	21*
Cc1ccccc1C(=O)NCCNC(=O)c1ccccn1	6	-1	0	x	3
CO[C@H](CN(C)Cc1cc(F)ccc1F)[C@H](C)CN(C(=O)Nc1ccc(F)cc1)[C@@H](C)CO	-7	0	0	-2	-3
O=C(CN1C(=O)NC2(CCCC2)C1=O)Nc1ccc(S(=O)(=O)N2CCOCC2)cc1	-2	2	0	15	18*
CC(=O)N(c1ccccc1C)S(=O)(=O)c1ccc(Cl)cc1	x	0	43*	x	x
C[C@@H]1CN([C@H](C)CO)C(=O)Cc2cc(NC(=O)CCCN(C)C)ccc2O[C@@H]1CN(C)Cc1ccc(-c2ccccc2)cc1	12	0	0	0	99*
O=C(Nc1nnc(SCC(=O)N2CCCC2)s1)C1CC(=O)N(c2ccccc2)C1 (stereo not given)	-1	0	0	x	0
C[C@H]1CN([C@@H](C)CO)C(=O)c2cc(NC(=O)Cn3cnnn3)ccc2O[C@H]1CN(C)S(=O)(=O)c1ccc(F)cc1	x	8	0	-8	11
C[C@@H]1CN([C@@H](C)CO)C(=O)c2cc(NS(=O)(=O)c3cccs3)ccc2O[C@H]1CN(C)C(=O)Nc1ccc(F)cc1	14	-1	0	-4	-6
CCN(CC)C(=O)C1=C(C)N(Cc2ccccc2)C(=O)C(CC(=O)NCCCCc2ccccc2)C1 (stereo not given)	-10	-2	43*	11	x
CCCCCCn1c(=O)n2n(c1=O)C[C@]1(OC(=O)Nc3c(C)noc3C)CN(S(=O)(=O)c3ccc(C)cc3)C[C@]1(O)C2	-1	2	43*	13	x
C[C@@H]1CN([C@H](C)CO)C(=O)c2cc(NC(=O)C3CCCCC3)ccc2O[C@@H](C)CCCCO[C@@H]1CN(C)Cc1ccc(C(F)(F)F)cc1	x	x	0	12	x
COc1ccc(NC(=O)Nc2ccc3c(c2)CC(=O)N([C@@H](C)CO)C[C@@H](C)[C@H](CN(C)S(=O)(=O)c2cccs2)O3)cc1	0	-1	-1	12	4
CCCCCCCCN1C(=O)[C@H](CC(=O)NCCCOC)C[C@@]2(C(=O)OC)CCCCC=C12	-3	-1	0	x	0
CO[C@H]1CN(C)C(=O)c2ccc(NS(=O)(=O)c3cccc(C)c3)cc2OC[C@H](C)NC[C@@H]1C	7	3	0	2	0
N#C[C@H]1[C@H](c2ccccc2C2=CCCCC2)[C@@H](CO)N1S(=O)(=O)c1cccc(F)c1	-14	-2	x	-25	-1
C[C@@H]1CN([C@H](C)CO)S(=O)(=O)c2ccc(C#CC3(O)CCCC3)cc2O[C@H]1CN(C)C(=O)c1cccnc1	x	3	0	2	27*
C/C(=N/NC(=O)c1ccc(C)s1)c1cccc(NC(=O)c2ccoc2C)c1	x	-3	1	x	17*
COc1ccc2cc(-c3[nH]ncc3CN3CCCN(c4ccccc4)CC3)ccc2c1	2	-4	44*	x	-1
